Experimental data taken from ChEMBL document CHEMBL1687901 (J Med Chem, 2011).
Values after ≈ are worked out from the molar mass of the structure shown.

Key:
Klebsiella pneumoniae = assay: Antibacterial activity against Klebsiella pneumoniae ATCC 13883 by CLSI M07-A8 method; type: functional
Staphylococcus aureus [1] = assay: Antibacterial activity against wild type Staphylococcus aureus Smith ATCC 13709 by CLSI M07-A8 method; type: functional
Staphylococcus aureus [2] = assay: Antibacterial activity against tetracycline-resistant Staphylococcus aureus isolate 161 harboring tet(M) gene by CLSI M07-A8 method; type: functional
Procedure, shortened: (§1)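 MICs were determined by CLSI broth microdilution in freshly prepared cation-adjusted Mueller Hinton broth, kept at 4 °C before use. Defibrinated horse blood was added as appropriate. Runs met QC ranges for comparator antibiotics with ATCC quality control strains.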

Escherichia coli [3] = assay: Inhibition of protein synthesis in Escherichia coli S30 extract by coupled transcription/translation assay; type: functional
Procedure, shortened: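 Coupled transcription/translation used an E. coli S30 extract with a firefly luciferase reporter. Compounds were diluted in water and tested as a three-point titration in duplicate. Reactions ran 1 h at 37 °C and were stopped on ice for 5 min, then luciferase substrate was added and luminescence read. Percent inhibition was calculated against uninhibited controls averaged per plate, and IC50 derived.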

Streptococcus pneumoniae [4] = assay: Antibacterial activity against Streptococcus pneumoniae ATCC 49619 by CLSI M07-A8 method; type: functional
Escherichia coli [5] = assay: Antibacterial activity against Escherichia coli ATCC 25922 by CLSI M07-A8 method; type: functional
Staphylococcus aureus [6] = assay: Antibacterial activity against tetracycline-resistant Staphylococcus aureus isolate 158 harboring tet(K) gene by CLSI M07-A8 method; type: functional; procedure, shortened: as §1
Escherichia coli [7] = assay: Antibacterial activity against tetracycline-resistant Escherichia coli isolate 155 harboring tet(A) gene by CLSI M07-A8 method; type: functional
Procedure, shortened: as §1, with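 “appropriate. The highest concentration tested was 32 μg/mL.” for “appropriate.”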

Streptococcus pneumoniae [8] = assay: Antibacterial activity against tetracycline-resistant Streptococcus pneumoniae isolate 160 harboring tet(M) gene by CLSI M07-A8 method; type: functional; procedure, shortened: as §1
[9] = AUC in Sprague-Dawley rat at 1 mg/kg, iv and 10 mg/kg, po; type: ADME, organism-based; settings: plasma
[10] = Clearance in Sprague-Dawley rat at 1 mg/kg, iv and 10 mg/kg, po; type: ADME, organism-based; settings: in vivo
in vivo = settings: Sprague-Dawley, rat, iv, 1 mg/kg
[11] = Half life in Sprague-Dawley rat at 1 mg/kg, iv and 10 mg/kg, po; type: ADME, organism-based; settings: in vivo
Rattus norvegicus = assay: Oral bioavailability in Sprague-Dawley rat at 1 mg/kg, iv and 10 mg/kg, po; type: ADME, organism-based; settings: in vivo
Staphylococcus aureus [12] = assay: Antibacterial activity against Staphylococcus aureus by CLSI M07-A8 method; type: functional
Streptococcus pneumoniae [13] = assay: Antibacterial activity against Streptococcus pneumoniae by CLSI M07-A8 method; type: functional
Escherichia coli [14] = assay: Antibacterial activity against Escherichia coli ATCC 25922 infected in iv dosed mouse septicemia model assessed as mouse protection after 48 hrs; type: functional; settings: ATCC 25922, iv, read-out: PD50
Procedure, shortened: (§2)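 Mice were challenged intraperitoneally with bacteria mixed with 5% mucin. For S. aureus ATCC 13709 (Smith) the inoculum was 2.1 × 10^6 cfu/mouse, and for E. coli ATCC 25922 it was 2.0 × 10^7 cfu/mouse. PD50 in mg/kg was calculated from survival at 48 h.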

Escherichia coli [15] = assay: Antibacterial activity against Escherichia coli by CLSI M07-A8 method; type: functional
Staphylococcus aureus [16] = assay: Antibacterial activity against Staphylococcus aureus ATCC 13709 infected in iv dosed mouse septicemia model assessed as mouse protection after 48 hrs; type: functional; settings: ATCC 13709, iv, read-out: PD50; procedure, shortened: as §2
Haemophilus influenzae = assay: Antibacterial activity against Haemophilus influenzae by CLSI M07-A8 method; type: functional
Staphylococcus aureus [17] = assay: Antibacterial activity against Staphylococcus aureus ATCC 13709 infected in mouse septicemia model assessed as mouse survival at 0.05 to 10 mg/kg, iv after 48 hrs; settings: dose mg/kg 0.05-10

SMILES	MIC (Klebsiella pneumoniae)	MIC (Staphylococcus aureus [1])	MIC (Staphylococcus aureus [2])	IC50 (Escherichia coli [3])	MIC (Streptococcus pneumoniae [4])	MIC (Escherichia coli [5])	MIC (Staphylococcus aureus [6])	MIC (Escherichia coli [7])	MIC (Streptococcus pneumoniae [8])	MIC50 (Staphylococcus aureus [12])	MIC90 (Staphylococcus aureus [12])	ED50 (Escherichia coli [14])	MIC90 (Escherichia coli [15])	ED50 (Staphylococcus aureus [16])	also measured
CN(C)[C@@H]1C(O)=C(C(N)=O)C(=O)[C@@]2(O)C(O)=C3C(=O)c4c(O)c(N)nc(Cl)c4C[C@H]3C[C@@H]12	0.5 µg/mL (≈ 1.08 µM)	0.016 µg/mL (≈ 0.0344 µM)	4 µg/mL (≈ 8.6 µM)	1.1 µg/mL (≈ 2.37 µM)	0.016 µg/mL (≈ 0.0344 µM)	0.25 µg/mL (≈ 0.538 µM)	8 µg/mL (≈ 17.2 µM)	> 32 µg/mL	4 µg/mL (≈ 8.6 µM)						
CN(C)CCCNc1nc(Cl)c2c(c1O)C(=O)C1=C(O)[C@]3(O)C(=O)C(C(N)=O)=C(O)[C@@H](N(C)C)[C@@H]3C[C@@H]1C2.Cl	16 µg/mL	2 µg/mL	8 µg/mL	0.58 µg/mL	1 µg/mL	8 µg/mL	2 µg/mL	> 32 µg/mL	4 µg/mL						
CN(C)CC(C)(C)CNc1nc(Cl)c2c(c1O)C(=O)C1=C(O)[C@]3(O)C(=O)C(C(N)=O)=C(O)[C@@H](N(C)C)[C@@H]3C[C@@H]1C2.Cl	2 µg/mL	0.5 µg/mL	2 µg/mL	0.7 µg/mL	0.016 µg/mL	0.5 µg/mL	0.125 µg/mL	8 µg/mL	0.125 µg/mL	0.125 µg/mL	2 µg/mL	17 mg/kg	4 µg/mL	0.36 mg/kg	AUC [9]: 4870 ng·h/mL; clearance [10]: 3.37 mL/min/kg; Vd (in vivo): 1.26 L/kg; half-life [11]: 4.3 h; F (Rattus norvegicus): 0.8%; MIC (Streptococcus pneumoniae [13]): ≤ 0.016 µg/mL; MIC50 (Streptococcus pneumoniae [13]): ≤ 0.016 µg/mL; MIC90 (Streptococcus pneumoniae [13]): 0.063 µg/mL; MIC50 (Escherichia coli [15]): 1 µg/mL; MIC50 (Haemophilus influenzae): 1 µg/mL; MIC90 (Haemophilus influenzae): 1 µg/mL
CN(C)c1nc(NC(=O)CNC(C)(C)C)c(O)c2c1C[C@H]1C[C@H]3[C@H](N(C)C)C(O)=C(C(N)=O)C(=O)[C@@]3(O)C(O)=C1C2=O.Cl	> 32 µg/mL	16 µg/mL	32 µg/mL	0.71 µg/mL	4 µg/mL	32 µg/mL	8 µg/mL	> 32 µg/mL	4 µg/mL						
CN(C)[C@@H]1C(O)=C(C(N)=O)C(=O)[C@@]2(O)C(O)=C3C(=O)c4c(O)c(N)nc(F)c4C[C@H]3C[C@@H]12.Cl.Cl	1 µg/mL	0.063 µg/mL	2 µg/mL	0.93 µg/mL	0.063 µg/mL	0.25 µg/mL	8 µg/mL	> 32 µg/mL	2 µg/mL						
CN(C)[C@@H]1C(O)=C(C(N)=O)C(=O)[C@@]2(O)C(O)=C3C(=O)c4c(O)c(NC(=O)CNC(C)(C)C)nc(F)c4C[C@H]3C[C@@H]12.Cl.Cl	16 µg/mL	4 µg/mL	16 µg/mL	0.36 µg/mL	2 µg/mL	8 µg/mL	16 µg/mL	> 32 µg/mL	8 µg/mL						
CCCNc1nc(F)c2c(c1O)C(=O)C1=C(O)[C@]3(O)C(=O)C(C(N)=O)=C(O)[C@@H](N(C)C)[C@@H]3C[C@@H]1C2.Cl.Cl	8 µg/mL	0.25 µg/mL	2 µg/mL	2.8 µg/mL	4 µg/mL	2 µg/mL	0.25 µg/mL	16 µg/mL	4 µg/mL						
CN(C)c1ncc(O)c2c1C[C@H]1C[C@H]3[C@H](N(C)C)C(O)=C(C(N)=O)C(=O)[C@@]3(O)C(O)=C1C2=O.Cl.Cl	0.25 µg/mL	0.031 µg/mL	16 µg/mL	0.76 µg/mL	0.063 µg/mL	0.125 µg/mL	2 µg/mL	> 32 µg/mL	8 µg/mL	≤ 0.016 µg/mL	16 µg/mL	4.3 mg/kg	> 32 µg/mL	< 0.3 mg/kg	AUC [9]: 1090 ng·h/mL; clearance [10]: 15.3 mL/min/kg; Vd (in vivo): 4.18 L/kg; half-life [11]: 3.1 h; F (Rattus norvegicus): 12.7%; MIC (Staphylococcus aureus [12]): ≤ 0.016 µg/mL; MIC50 (Streptococcus pneumoniae [13]): 2 µg/mL; MIC90 (Streptococcus pneumoniae [13]): 4 µg/mL; Survival (Staphylococcus aureus [17]): 100%; MIC50 (Escherichia coli [15]): 0.25 µg/mL; MIC50 (Haemophilus influenzae): 0.5 µg/mL; MIC90 (Haemophilus influenzae): 2 µg/mL
CN(C)[C@@H]1C(O)=C(C(N)=O)C(=O)[C@@]2(O)C(O)=C3C(=O)c4c(O)c(NC(=O)CNC(C)(C)C)nc(Cl)c4C[C@H]3C[C@@H]12.Cl.Cl.Cl	8 µg/mL	2 µg/mL	32 µg/mL	0.78 µg/mL	1 µg/mL	4 µg/mL	32 µg/mL	> 32 µg/mL	16 µg/mL						
CN(C)[C@@H]1C(O)=C(C(N)=O)C(=O)[C@@]2(O)C(O)=C3C(=O)c4c(O)cccc4[C@@](C)(O)[C@H]3C[C@@H]12 [TETRACYCLINE]					0.25 µg/mL (≈ 0.563 µM)			> 32 µg/mL		0.125 µg/mL (≈ 0.281 µM)	> 64 µg/mL	17 mg/kg	> 64 µg/mL	0.35 mg/kg	MIC (Streptococcus pneumoniae [13]): 0.125 µg/mL (≈ 0.281 µM); MIC (Haemophilus influenzae): 0.25 µg/mL (≈ 0.563 µM)
CN(C)c1cc(NC(=O)CNC(C)(C)C)c(O)c2c1C[C@H]1C[C@H]3[C@H](N(C)C)C(O)=C(C(N)=O)C(=O)[C@@]3(O)C(O)=C1C2=O [TIGECYCLINE]	0.125 µg/mL (≈ 0.213 µM)	0.063 µg/mL (≈ 0.108 µM)	0.125 µg/mL (≈ 0.213 µM)	0.47 µg/mL (≈ 0.803 µM)	0.016 µg/mL (≈ 0.0273 µM)	0.125 µg/mL (≈ 0.213 µM)	0.063 µg/mL (≈ 0.108 µM)	0.5 µg/mL (≈ 0.854 µM)	0.016 µg/mL (≈ 0.0273 µM)	0.063 µg/mL (≈ 0.108 µM)	1 µg/mL (≈ 1.71 µM)	2.1 mg/kg	0.5 µg/mL (≈ 0.854 µM)	0.35 mg/kg	AUC [9]: 1050 ng·h/mL; clearance [10]: 15.5 mL/min/kg; Vd (in vivo): 6.12 L/kg; half-life [11]: 4.6 h; F (Rattus norvegicus): 1.1%; MIC (Streptococcus pneumoniae [13]): ≤ 0.016 µg/mL; MIC50 (Streptococcus pneumoniae [13]): ≤ 0.016 µg/mL; MIC90 (Streptococcus pneumoniae [13]): ≤ 0.016 µg/mL; MIC50 (Escherichia coli [15]): 0.25 µg/mL (≈ 0.427 µM); MIC50 (Haemophilus influenzae): 0.5 µg/mL (≈ 0.854 µM); MIC90 (Haemophilus influenzae): 0.5 µg/mL (≈ 0.854 µM)
